Screening results (PubChem BioAssay)
Sampled rows, rich in hits. Any-hit rate of the full collection: about 1.7%.
TPT1 inh: Candida albicans TPT1 enzyme inhibitors, primary screen, biochemical, fluorescence polarization; tRNA 2'-phosphotransferase TPT1 (Candida albicans SC5314); recombinant caTPT1, FP RNA substrate dephosphorylation; inhibition, % at 5 µM; 300,000 tested, 0.81% active; AID 1962, 2009;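 active = inhibition above the mean of all tested compounds plus 3 SD, set per screening campaign, cut at about 24% in these data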;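 note: plate controls were DMSO alone for no effect and ferristatin control at 100 nM for full effect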
HNF4A DNA FP: change in binding of human HNF4A to DNA, primary screen, biochemical, fluorescence polarization, FITC-DNA; Hepatocyte nuclear factor 4-alpha (Homo sapiens), P41235; 1 h; activity change, % at 10 µM; 360,000 tested, 0.3% active; AID 1224865, 2016; in the data active = activity change above about 30%, passing the limit was not always enough
Target sequence (P41235 whole entry, looked up): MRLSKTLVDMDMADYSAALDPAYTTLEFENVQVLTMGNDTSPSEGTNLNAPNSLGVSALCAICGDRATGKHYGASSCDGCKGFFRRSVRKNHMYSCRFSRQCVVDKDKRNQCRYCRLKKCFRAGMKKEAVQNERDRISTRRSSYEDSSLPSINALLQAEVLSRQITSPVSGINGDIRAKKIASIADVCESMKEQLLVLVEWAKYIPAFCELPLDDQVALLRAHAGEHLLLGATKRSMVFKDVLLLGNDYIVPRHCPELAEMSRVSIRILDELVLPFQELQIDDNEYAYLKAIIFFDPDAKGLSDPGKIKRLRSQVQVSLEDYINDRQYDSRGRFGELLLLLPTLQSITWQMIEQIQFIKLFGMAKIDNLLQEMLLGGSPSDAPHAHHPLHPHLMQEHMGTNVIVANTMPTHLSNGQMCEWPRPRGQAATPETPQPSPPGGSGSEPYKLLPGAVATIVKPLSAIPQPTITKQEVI
Tb MetRS inh: T. brucei MetRS inhibitors, primary screen, biochemical, luminescence | inhibition, % at 11.9 µM | AID 624268, 2012 | 360,000 tested, 0.4% active | purified T. brucei MetRS, ATP depletion, Kinase-Glo luminescence;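 active = inhibition above a per-plate cutoff of the control wells' mean inhibition plus 3 SD, cut at about 5.5% in these data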;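 note: 0% = DMSO wells median and 100% = median of wells with control inhibitor compound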
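Dosing: 11.9 µM single point; system: parasite MetRS enzyme; technique: luminescence of leftover ATP; times: 15 min enzyme-compound preincubation, 2 h reaction, 10 min detection, 25 °C; replicates: each compound tested once; read-out basis: percent inhibition relative to median high and low control wells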
IDE cell activ: human IDE activators in live cells, primary screen, fluorescence polarization, HEK cells, FAbeta-B substrate; Insulin-degrading enzyme (Homo sapiens), P14735; FAbeta-B cleavage; 0% vehicle, 100% cell-free pure enzyme wells; activation, % at 5.96 µM; 340,000 tested, 0.073% active;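 active = activation above the mean of all tested compounds plus 3 SD, set per screening campaign, cut at about 17% in these data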
IDE cell inh: human IDE inhibitors in live cells, primary screen, fluorescence polarization, HEK cells, FAbetaB substrate; Insulin-degrading enzyme (Homo sapiens), P14735; FAbetaB cleavage; inhibition, % at 5.59 µM; 320,000 tested, 0.41% active;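 active = percent inhibition above the average of all tested compounds plus 3 SD, set per screening campaign, cut at about 16% in these data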;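 note: IDE supplied by intact live HEK cells; FP after avidin binding of uncleaved biotin substrate so inhibition keeps polarization high; 0% = DMSO wells and 100% = 60 µM reference IDE inhibitor Ii1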
CSN inh: inhibitors of CSN-mediated cullin deneddylation, primary screen, biochemical, fluorescence polarization, uHTS | COP9 signalosome complex subunit 5 (Homo sapiens), Q92905 | Purified CSN, SCF-Nedd8-OG deneddylation | inhibition, % at 12.5 µM | 360,000 tested, 0.38% active;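 active = pattern-corrected inhibition above about 35%, with an unprinted fluorescence ratio check between 0.5 and 1.5, limit read from the data, passing the limit was not always enough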;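 note: 0% = enzyme with substrate and 100% = substrate without enzyme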
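Schedule: reaction 90 min, room temperature / Assay system: HEK293T-derived human Csn5 enzyme / Input: Csn5 at 0.24 nM final / Measure: inhibition of Csn5 cleavage, % / Control set: substrate-only high control, full reaction low control / Technique: fluorescence polarization of the substrate / Buffer or medium: Tris/NaCl/DTT buffer, pH 7.5 / Reagent: SCFSkp2-Nedd8OG substrate at 10 nM final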
caTPT1 confirm: Candida albicans TPT1 inhibitors, confirmation, biochemical, fluorescence polarization, triplicate; shares compounds with TPT1 inh; recombinant caTPT1, RNase T1 coupled; inhibition, % at 5 µM; 2,400 tested, 74% active; AID 2149, 2009;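 active = inhibition above the primary screen limit, the mean inhibition of all tested compounds plus 3 SD, cut at about 25% in these data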
RNase T1 counter: RNase T1 inhibitors, counter-screen for TPT1 inhibitor project, biochemical, fluorescence polarization | shares compounds with TPT1 inh | RNase T1 cleavage, 1536-well | inhibition, % at 5 µM | 2,400 tested, 83% active | AID 2153, 2009;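 active = inhibition above the solvent-only control well mean plus 3 SD, limit set per screening run, cut at about 23% in these data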;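 note: plate controls were DMSO wells with enzyme for no effect and wells without RNase T1 for full effect; inhibitors block cleavage so intact labeled substrate keeps polarization high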
Target sequence (P00651 whole entry, looked up): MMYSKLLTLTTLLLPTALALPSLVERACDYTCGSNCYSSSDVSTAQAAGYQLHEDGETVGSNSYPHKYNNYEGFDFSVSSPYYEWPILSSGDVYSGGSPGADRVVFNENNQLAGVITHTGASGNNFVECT
Starred values were filed as active, the others as inactive; x = no result shown.

SMILES | TPT1 inh | HNF4A DNA FP | Tb MetRS inh | IDE cell activ | IDE cell inh | CSN inh | others
COc1ccccc1Cn1c(=S)[nH]c2cc(C(=O)N3CCCC(C)C3)ccc2c1=O (stereo not given) | x | 0.7 | -0.2 | x | x | -3.6
COc1ccc(C(=O)c2sc3nc(C)cc(-c4cccs4)c3c2N)cc1OC | 72.9* | 35.5 | -0.8 | -10.4 | 9.5 | 20.1 | caTPT1 confirm=72.6*;RNase T1 counter=78.2*
CCOc1ccc(S(=O)(=O)c2c[nH]c3ccc(C)cc3c2=O)cc1 | 15.9 | 1.9 | 3.6 | 3.2 | -1.4 | 0.9
Cc1cc(C)n(CC(O)Cn2c(C)c(C)c3ccccc32)n1 (stereo not given) | 46.4* | 13.2 | -1.2 | -1.5 | 11.4 | 27.9 | caTPT1 confirm=5.4;RNase T1 counter=10.3
O=[N+]([O-])c1cc(-c2ncccn2)cs1 | -1.6 | 0.3 | 0.1 | -3.2 | 1.1 | 1.0
O=C(CCc1ccccc1)Nc1cc(C(=O)O)cc(C(=O)O)c1 | -0.1 | -2.2 | 0.9 | -3.1 | -0.7 | -4.9
COc1ccc(S(=O)(=O)Nc2ccc(N3CCOCC3)cc2)cc1 | 1.7 | -4.4 | -1.5 | 0.4 | 5.3 | 4.4
CCN(CC)CCNC(=O)c1cc(Nc2ccc(OC)c(OC)c2)nc2ccccc12 | -4.5 | 5.0 | -0.7 | 4.8 | -0.9 | 1.6
CC1=C(C(=O)c2ccccc2)C(c2ccc(N3CCOCC3)cc2)NC(=O)N1 (stereo not given) | 28.1* | 16.9 | -1.4 | 2.3 | 0.6 | 23.6 | caTPT1 confirm=39.0*;RNase T1 counter=51.3*
Cc1ccc(-c2cc(C(F)F)n3ncc(C(=O)N4CCN(c5cccc(C)c5C)CC4)c3n2)cc1 | -1.5 | -6.1 | 0.5 | -1.2 | 3.0 | -8.3
COc1ccc(-n2c(O)c(/C=N/NS(=O)(=O)c3ccc(C)cc3)c3ccccc3c2=O)cc1OC | 108.8* | 86.5* | 0.3 | -31.9 | 5.5 | 116.6 | caTPT1 confirm=69.9*;RNase T1 counter=85.8*
COc1ccc(C2/C(=C(/O)c3ccc(F)cc3)C(=O)C(=O)N2CCCN(C)C)cc1 (stereo not given) | x | -0.1 | 0.3 | 5.4 | x | 3.3
CCC1(CC)C(=O)N(C)C(=O)NC1=NCc1ccccc1 | -3.2 | 0.0 | -1.0 | 7.8 | 1.8 | -6.9
CCCCOc1ccc(C(=O)NCC(=O)N2CC(C)CC(C)C2)cc1 (stereo not given) | x | 0.1 | -0.4 | -4.0 | 5.6 | -1.9
CCCCCNC(=O)C(c1ccnc2ccccc12)n1c(=O)c(-c2cc3ccccc3[nH]2)nc2ccccc21 (stereo not given) | x | -0.9 | -0.7 | x | x | 6.9
CCOC(=O)C1C(=O)NC(C(=O)OCC)(C(=O)OCC)C1C(C)CC (stereo not given) | x | 2.4 | 0.0 | 4.4 | x | 5.4
CN1/C(=C/C(=S)NC(=O)C2CCC2)C(C)(C)c2ccccc21 | 50.5* | 20.2 | 0.1 | -1.8 | 7.5 | 5.0 | caTPT1 confirm=12.9;RNase T1 counter=17.5
Cc1c(C)n(CC(O)CN2CCCCC2)c2ccccc12 (stereo not given) | -4.0 | 1.9 | 0.1 | 1.2 | 1.6 | -4.0
N#Cc1ccc(-c2cccnc2)nc1SCC(=O)Nc1sc2c(c1C#N)CCC2 | 45.9* | 4.8 | -0.1 | -13.8 | 9.5 | 9.0 | caTPT1 confirm=17.9;RNase T1 counter=28.9*
CCOC(=O)c1cc(C#N)c(SCC(N)=O)[nH]c1=O | 31.9* | -16.4 | -0.5 | -0.5 | -4.1 | -2.8 | caTPT1 confirm=39.8*;RNase T1 counter=50.2*
Cc1ccc(/C=C/C(=O)N2CCCN(C(=O)/C=C/c3ccc(C)cc3)CC2)cc1 | -1.1 | 2.6 | 0.0 | -17.8 | 11.4 | -0.2
Cc1ccc(N2C(=O)C3C(C(=O)c4ccccc4)=NN(c4ccccc4)C3C2=O)cc1 (stereo not given) | 29.1* | 6.0 | -1.3 | -5.7 | 3.4 | 3.7 | caTPT1 confirm=37.0*;RNase T1 counter=50.9*
Cc1cc(C(=O)Nc2cccc(C(=O)O)c2)c(C)o1 | 1.6 | -0.4 | -0.4 | 8.1 | -0.6 | -0.1
CCc1nc2c(OCC(=O)C(C)(C)C)cccn2c1N(C)C(=O)COc1ccccc1 | x | 0.4 | -0.3 | x | x | -3.5
COc1ccc(Oc2cnc3ccccc3n2)cc1 | 66.2* | -3.9 | -0.4 | 1.6 | 3.4 | 1.1 | caTPT1 confirm=3.9;RNase T1 counter=4.7
SMILES | TPT1 inh | HNF4A DNA FP | Tb MetRS inh | IDE cell activ | IDE cell inh | CSN inh | others
O=C(Nc1ccc(C(=O)O)cc1)/C(=C\C=C\c1ccccc1)NC(=O)c1ccccc1Br | 1.6 | -0.9 | 0.2 | 6.0 | -0.7 | -0.3
Cc1ccc(S(=O)(=O)N(C)C)cc1NC(=O)CN1C(=O)NC2(CCCCCC2)C1=O | 2.7 | 0.8 | -0.1 | 4.9 | -4.1 | -2.9
CC(C)CC1C(C#N)=C(N)SC(N)=C1C#N | 70.4* | 106.6 | -0.5 | -7.0 | 13.1 | 75.2 | caTPT1 confirm=86.6*;RNase T1 counter=94.5*
N=c1oc2cc(O)ccc2cc1C(=O)Nc1nc2ccccc2s1 | 65.3* | 30.7 | 0.1 | -6.3 | 2.4 | 40.8 | caTPT1 confirm=69.9*;RNase T1 counter=74.6*
CCOC(=O)c1c(NC(=S)Nc2cccc(C)c2)sc2c1CC(C)(C)SC2 | 31.3* | 3.6 | -0.6 | -4.4 | -5.5 | -1.9 | caTPT1 confirm=26.5*;RNase T1 counter=32.3*
O=C(COC(=O)Cc1ccc(S(=O)(=O)N2CCOCC2)s1)Nc1ccccc1Cl | x | 5.0 | -0.2 | 2.2 | 2.9 | -0.2
CCCC(NC(=O)c1c(C)noc1C)C12CC3CC(CC(C3)C1)C2 (stereo not given) | 81.0* | 0.5 | -0.2 | 2.4 | 3.3 | 2.8 | caTPT1 confirm=24.5*;RNase T1 counter=35.5*
Cc1ccc(OC/C(=N\O)C(C)(C)C)c([N+](=O)[O-])c1 | -6.0 | 0.7 | -2.0 | 0.9 | 2.5 | -3.4
COc1cc2ccccc2cc1C(=O)OCc1nc2ccsc2c(=O)[nH]1 | x | -0.5 | -0.6 | -3.8 | 1.1 | -3.3
CCC(=O)N1CCN(c2ccnc3cc(Cl)ccc23)CC1 | 5.0 | 0.1 | -0.3 | -19.9 | 3.7 | 2.5
O=C(O)C(=O)/C(=C\c1cccc2ccccc12)c1ccc2ccccc2n1 | 49.0* | 19.9 | -0.2 | 3.0 | 4.8 | 20.0 | caTPT1 confirm=89.1*;RNase T1 counter=102.3*
NC(=O)c1c(NC(=O)C2c3ccccc3Oc3ccccc32)sc2c1CCCCC2 | 26.8* | -4.5 | -0.7 | -6.5 | 4.6 | 18.3 | caTPT1 confirm=14.2;RNase T1 counter=22.5*
COc1ccccc1CNC(=O)C(Cc1c[nH]c2ccccc12)NC(=O)OCc1ccccc1 (stereo not given) | -2.9 | 1.3 | 0.1 | 1.3 | 1.9 | 6.9
Nc1c(/C=C2/C=CC(=O)C(O)=C2)c(=O)nc2sc(CC(=O)N3CCOCC3)nn12 | x | -0.9 | 0.5 | -4.5 | x | 53.1
CN(C)c1ccc(/C=C(\Cl)c2nc3ccccc3s2)cc1 | 72.6* | 46.1* | -0.1 | 0.1 | 1.8 | 22.7 | caTPT1 confirm=84.1*;RNase T1 counter=90.5*
